ChEMBL document CHEMBL3244238, “In search of anti-Trypanosoma cruzi drugs: new leads from a mouse model” (J Med Chem, 1977)
Activity calls are given as the source filed them. The calls are words filed in the database; no cut-off is given here.

Legend:
Trypanosoma cruzi [1] = assay: Antitrypanosomal activity against Trypanosoma cruzi infected in albino CF1 mouse assessed as reduction in number of parasites in blood at 104 mg/kg/day, intramuscular treatment started on day 10 of infection up to day 14; format: functional; conditions: for inhibition in vivo at 104 mg/kg/day: im
Procedure, shortened: (§1)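 Male CF1 albino mice (4-10 weeks) infected intraperitoneally with 50 000 Brazil-strain T. cruzi trypomastigotes in Hanks' balanced salt solution, pH 7.2. Dosing was intramuscular, twice daily, from day 10 to day 13 afternoon or day 14 morning. Vehicle was 0.1% Tween 80 + 0.5% hydroxyethylcellulose. Seven mice per dose; dose given as total salt weight. Parasites/mL blood counted from day-14 smears; % suppression versus vehicle controls.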

Trypanosoma cruzi [2] = assay: Antitrypanosomal activity against Trypanosoma cruzi infected in albino CF1 mouse assessed as reduction in number of parasites in blood at 13 mg/kg/day, intramuscular treatment started on day 10 of infection up to day 14; format: functional; conditions: for inhibition in vivo at 13 mg/kg/day: im; procedure, shortened: as §1
Trypanosoma cruzi [3] = assay: Antitrypanosomal activity against Trypanosoma cruzi infected in albino CF1 mouse assessed as reduction in number of parasites in blood at 52 mg/kg/day, intramuscular treatment started on day 10 of infection up to day 14; format: functional; conditions: for inhibition in vivo at 52 mg/kg/day: im; procedure, shortened: as §1
Trypanosoma cruzi [4] = assay: Antitrypanosomal activity against Trypanosoma cruzi infected in albino CF1 mouse assessed as reduction in number of parasites in blood at 3.25 mg/kg/day, intramuscular treatment started on day 10 of infection up to day 14; format: functional; conditions: for inhibition in vivo at 3.25 mg/kg/day: im
Procedure, shortened: (§2)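 Male CF1 albino mice (4-10 weeks) were infected ip with 50 000 Brazil-strain trypomastigotes in 0.2 mL Hanks' BSS, pH 7.2. Dosing was intramuscular, twice daily in 0.1% Tween 80/0.5% hydroxyethylcellulose, from day 10 through day 13 pm or day 14 am. Three fourfold-spaced doses were given, 7 mice per dose, with vehicle-only controls. Parasites/mL of blood were counted from day-14 smears.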

Trypanosoma cruzi [5] = assay: Antitrypanosomal activity against Trypanosoma cruzi infected in albino CF1 mouse assessed as reduction in number of parasites in blood at 26 mg/kg/day, intramuscular treatment started on day 10 of infection up to day 14; format: functional; conditions: for inhibition in vivo at 26 mg/kg/day: im; procedure, shortened: as §2
Trypanosoma cruzi [6] = assay: Antitrypanosomal activity against Trypanosoma cruzi infected in albino CF1 mouse assessed as reduction in number of parasites in blood intramuscularly treated daily from day 10 of infection up to day 14; format: functional; procedure, shortened: as §2
Trypanosoma cruzi [7] = assay: Potency index, ratio of nifurtimox SD90 to compound SD90 for Trypanosoma cruzi infected in albino CF1 mouse assessed as reduction in number of parasites in blood; format: functional
Procedure, shortened: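 Index = nifurtimox SD90 ÷ test-compound SD90. SD values were read graphically from log-probit plots of % parasitemia suppression versus dose (mg/kg/day) in intramuscularly treated, T. cruzi-infected CF1 mice. A lower SD level was used when SD90 was unattainable. For salts, doses were given by total weight, and the index was multiplied by the reciprocal of the base fraction.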

Mus musculus = assay: Toxicity in albino CF1 mouse at 104 mg/kg/day, intramuscular treatment started on day 10 of trypanosomal infection up to day 14; format: organism-based; set-up: route intramuscular; conditions: in vivo, im

Row | SMILES | inhibition (Trypanosoma cruzi [1]) | inhibition (Trypanosoma cruzi [2]) | inhibition (Trypanosoma cruzi [3]) | Ratio (Trypanosoma cruzi [7]) | also measured
1 | c1ccc(C2CN3CCSC3=N2)cc1 (stereo not drawn) | inactive | inactive | inactive | – | –
2 | Nc1nc(N)c2cc(S(=O)(=O)c3ccc4ccccc4c3)ccc2n1 | inactive | inactive | inactive | – | –
3 | Nc1ccc(C(c2ccc(N)cc2)c2ccc(N)cc2)cc1 | – | – | – | – | inhibition in vivo at 3.25 mg/kg/day (Trypanosoma cruzi [4]): 43%; inhibition in vivo at 26 mg/kg/day (Trypanosoma cruzi [5]): 39%; inhibition in vivo at 104 mg/kg/day (Trypanosoma cruzi [1]): 52%
4 | COc1cc(NC(C)CCN)c2ncc(C)cc2c1.O=P(O)(O)O (stereo not drawn) | – | – | – | >9.2 | SD90 (Trypanosoma cruzi [6]): <3.25 mg/kg; inhibition in vivo at 3.25 mg/kg/day (Trypanosoma cruzi [4]): 92%; inhibition in vivo at 26 mg/kg/day (Trypanosoma cruzi [5]): 99%; inhibition in vivo at 13 mg/kg/day (Trypanosoma cruzi [2]): 98%
5 | Nc1nc(N)c2c(n1)CCC(S(=O)(=O)c1ccc3ccccc3c1)C2 (stereo not drawn) | inactive | inactive | inactive | – | –
6 | Nc1nc(/C=C/c2ccc([N+](=O)[O-])o2)no1 | – | – | – | 1.13 | SD90 (Trypanosoma cruzi [6]): 48.5 mg/kg; inhibition in vivo at 3.25 mg/kg/day (Trypanosoma cruzi [4]): 49%; inhibition in vivo at 26 mg/kg/day (Trypanosoma cruzi [5]): 91%; inhibition in vivo at 104 mg/kg/day (Trypanosoma cruzi [1]): 90%
7 | COc1cc(NC(C)CCCN)c(OC)c2c(C)cc(C)nc12 (stereo not drawn) | inactive | inactive | inactive | – | –
8 | Cc1cc(NCCCCCCNc2cc(C)nc3ccc(N)cc23)c2cc(N)ccc2n1 | inactive | inactive | inactive | – | –
9 | CCN(CC)CCCCCCNc1cc(OC)cc2c(C)ccnc12 | – | inactive | – | inactive | inhibition (Trypanosoma cruzi [4]): inactive; inhibition (Trypanosoma cruzi [5]): inactive
10 | COc1cc(NC(C)CCN)c2ncccc2c1.Cl (stereo not drawn) | – | – | – | 3.8 | SD90 (Trypanosoma cruzi [6]): 21.8 mg/kg; inhibition in vivo at 104 mg/kg/day (Trypanosoma cruzi [1]): 100%; inhibition in vivo at 13 mg/kg/day (Trypanosoma cruzi [2]): 80%; inhibition in vivo at 52 mg/kg/day (Trypanosoma cruzi [3]): 97%
11 | Nc1ccc(C(c2ccc(N)cc2)c2ccc(N)cc2)cc1.O=C(O)c1cc2ccccc2c(Cc2c(O)c(C(=O)O)cc3ccccc23)c1O | – | – | – | 0.3 | SD50 (Trypanosoma cruzi [6]): 96 mg/kg
12 | Cc1ccc(C[P+](c2ccccc2)(c2ccccc2)c2ccccc2)cc1.[Cl-] | – | – | – | 3.6 | SD80 (Trypanosoma cruzi [6]): 13 mg/kg; inhibition in vivo at 3.25 mg/kg/day (Trypanosoma cruzi [4]): 80%; Activity (Mus musculus): Toxic; inhibition in vivo at 26 mg/kg/day (Trypanosoma cruzi [5]): 85%
13 | COc1cc(NCCCN2CCN(CCCNc3cc(OC)cc4cccnc34)CC2)c2ncccc2c1 | inactive | inactive | inactive | – | –
14 | CC1CS(=O)(=O)CCN1/N=C/c1ccc([N+](=O)[O-])o1 (stereo not drawn) [NIFURTIMOX] | – | – | – | 1 | SD90 (Trypanosoma cruzi [6]): 41.5 mg/kg; inhibition in vivo at 104 mg/kg/day (Trypanosoma cruzi [1]): 99%; inhibition in vivo at 13 mg/kg/day (Trypanosoma cruzi [2]): 57%; inhibition in vivo at 52 mg/kg/day (Trypanosoma cruzi [3]): 92%
15 | CCCNCCCCCNc1cc(OC)cc2cccnc12.O=P(O)(O)O | – | – | – | 1.2 | SD90 (Trypanosoma cruzi [6]): 43.5 mg/kg; inhibition in vivo at 104 mg/kg/day (Trypanosoma cruzi [1]): 99%; inhibition in vivo at 13 mg/kg/day (Trypanosoma cruzi [2]): 54%; inhibition in vivo at 52 mg/kg/day (Trypanosoma cruzi [3]): 93%
16 | CC(C)NCC1CCc2cc(CO)c([N+](=O)[O-])cc2N1 (stereo not drawn) | inactive | inactive | inactive | – | –
17 | CCN(CC)CCCNc1cc(OC)c2nc(C)ccc2c1OC.O=C(O)c1ccc(O)cc1O | inactive | inactive | inactive | – | –
18 | COc1cc(NC(C)CCCN)c(OC)c2c(C)ccnc12.O=C(O)c1ccc(O)cc1O (stereo not drawn) | inactive | inactive | inactive | – | –
19 | COc1cc(NC(C)CCN)c2nc(C)ccc2c1.Cl.O (stereo not drawn) | – | – | – | 3.9 | SD80 (Trypanosoma cruzi [6]): 10.5 mg/kg; inhibition in vivo at 3.25 mg/kg/day (Trypanosoma cruzi [4]): 38%; inhibition in vivo at 26 mg/kg/day (Trypanosoma cruzi [5]): 82%; inhibition in vivo at 13 mg/kg/day (Trypanosoma cruzi [2]): 86%
20 | COc1cc(NC(C)CCN)c2ncccc2c1/N=N/c1ccc(C(=O)O)cc1 (stereo not drawn) | – | – | – | >4 | SD90 (Trypanosoma cruzi [6]): <3 mg/kg; inhibition in vivo at 104 mg/kg/day (Trypanosoma cruzi [1]): 100%; inhibition in vivo at 13 mg/kg/day (Trypanosoma cruzi [2]): 98%; inhibition in vivo at 52 mg/kg/day (Trypanosoma cruzi [3]): 99%
21 | COc1cc(NC(C)CCN)c2nccc(C)c2c1 (stereo not drawn) | inactive | inactive | inactive | inactive | –
22 | NC1(C(=O)O)CCCC1 | inactive | inactive | inactive | – | –
23 | COc1c(NC(C)CCN)cc(OC)c2c(C)ccnc12 (stereo not drawn) | inactive | inactive | inactive | inactive | –
24 | N=C(N)c1ccc(-c2ccc(-c3ccc(C(=N)N)cc3)o2)cc1 | inactive | inactive | inactive | – | –
25 | O=C(O)c1[nH]c(=O)[nH]c(=O)c1F | inactive | inactive | inactive | – | –
